Most compounds without a hit are left out; they make up all but 0.89% or so of the library.
L929 necroptosis = L929 zVAD cell death inhibition. L929 zVAD necroptosis rescue, ATP luminescence, 24 h; with zVAD 60 µM. viability rescue, % at 10 µM. 220,000 compounds, 0.38% hits;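 active = activation, scaled between plate controls, above about 75%, limit read from the data; inactive = activation under that limit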;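 also: 0% = zVAD with DMSO and 100% = DMSO alone without zVAD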
E-sel TNF inh = TNF alpha driven E-selectin expression inhibition; HUVEC TNFa-induced E-selectin immunofluorescence, high content; inhibition, % at 2 µM; 120,000 compounds, 0.71% hits; AID 1246;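 active = inhibition above the batch mean plus 3 SD, and confirmed as a hit on visual image review, cut at about 43% in these data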;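 also: 0% = TNF-stimulated DMSO wells and 100% = unstimulated control wells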
TNF death inh = blocks TNF-alpha induced death of Jurkat FADD-/- cells | Jurkat FADD-/- TNF necroptosis rescue, ATP luminescence, 24 h; 0 = TNF only, 100 = no-TNF cells | 220,000 compounds, 0.068% hits | activation (protection from cell death), % at 10 µM;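 active = activation, meaning protection from cell death, of at least 50% relative to plate controls; inactive = activation below 50%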;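 also: necroptosis triggered by 40 ng/mL TNF-alpha added together with compound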
MDM2 E3 inh = blocks human Mdm2 ubiquitin ligase activity. cell-based MDM2 ubiquitination luciferase reporter, 2 h; 0 = plate control, 100 = twice control, blank-subtracted. signal enhancement, % at 5 µM. 210,000 compounds, 0.11% hits;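 active = signal enhancement of 30% or more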;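 also: luminescence tracks abundance of the self-degrading MDM2-luciferase fusion protein; higher signal means inhibition of MDM2 E3 ligase activity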
Target sequence (Q00987 whole entry, looked up, the tested form may be a part): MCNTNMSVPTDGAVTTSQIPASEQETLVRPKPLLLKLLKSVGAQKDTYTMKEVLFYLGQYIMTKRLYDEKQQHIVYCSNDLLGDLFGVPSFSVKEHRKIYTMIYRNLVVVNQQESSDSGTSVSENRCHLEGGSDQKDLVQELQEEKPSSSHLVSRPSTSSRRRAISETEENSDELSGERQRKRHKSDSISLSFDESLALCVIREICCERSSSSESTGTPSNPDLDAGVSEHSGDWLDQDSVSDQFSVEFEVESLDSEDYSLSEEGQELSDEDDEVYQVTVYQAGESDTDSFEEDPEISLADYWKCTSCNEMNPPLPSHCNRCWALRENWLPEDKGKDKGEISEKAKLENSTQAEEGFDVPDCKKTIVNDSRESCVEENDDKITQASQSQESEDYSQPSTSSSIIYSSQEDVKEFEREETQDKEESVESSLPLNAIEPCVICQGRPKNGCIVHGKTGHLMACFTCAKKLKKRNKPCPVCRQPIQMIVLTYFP
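system = mammalian cells stably expressing self-ubiquitinating, self-degrading MDM2 E3–luciferase fusion | quantity = 2000 cells per well seeded | incubation = 4 h cell settling then 2 h compound exposure, 37 °C | signal = SteadyLite luminescence, 15 min reagent step | benchmarks = plate control and blank wells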
HSV augment = increases HSV replication in cells; HSV replication augmentation in cells, fold increase; maximum fold increase; 220,000 compounds, 0.005% hits; in the data active = maximum fold increase above about 1.5; tested in PC3 cells
Starred values were filed as active, the others as inactive; i = inactive; ? = inconclusive; / = no result shown.

SMILES | L929 necroptosis | E-sel TNF inh | TNF death inh | MDM2 E3 inh | HSV augment
Cc1cc(C)c(Nc2ncnc(N)n2)c(C)c1 | 0.8 | / | 2.7 | -13.8 | i
O=C(/C=C/c1cccc([N+](=O)[O-])c1)n1cnc2ccccc21 | -1.8 | 99.4* | 9.4 | 49.2* | i
COc1ccc(C)cc1C1=Nc2ccccc2C1(C)C | -0.5 | / | 1.0 | 30.4* | i
O=c1c2c3c(sc2ncn1Cc1ccc(F)cc1)CCC3 | 1.2 | -13.4 | 92.5* | -4.0 | i
CCCC(=O)C1=C(O)C(C(=O)OC)C(C)(C)CC1=Nc1ccc(C)cc1 (configuration not stated) | 5.9 | / | 0.3 | 6.3 | i
c1cc(Nc2ncnc3sc4c(c23)CCC4)ccn1 | 0.2 | / | -0.8 | -8.0 | i
O=C(NN=C(Cc1ccccc1)Cc1ccccc1)C1CC1 | 2.4 | / | 2.6 | -2.6 | i
O=C(O)CSC1c2ccccc2C(=O)N1Cc1ccccc1 (configuration not stated) | 0.0 | 68.7* | 0.0 | -10.5 | i
Cc1nc2ccccc2n1-c1nc(-c2ccco2)cc(C(F)(F)F)n1 | 2.2 | 99.8* | 6.3 | -9.3 | i
CCC(C)(C)NC(=O)CN(C(=O)c1snc(C(N)=O)c1N)c1ccc(OC)c(OC)c1 | -1.6 | 76.2* | 0.8 | -0.8 | i
CC(C)Cc1nnc(NS(C)(=O)=O)s1 | 0.3 | 52.4* | -1.6 | -27.7 | i
CC1CC(C)(C)OC(C[N+]2(C)CCCCC2)O1 (configuration not stated) | 0.8 | / | -0.3 | 0.7 | i
O=C(CCS(=O)(=O)c1ccc(Br)s1)Nc1ccccc1Br | -0.2 | / | 2.5 | -4.1 | i
O=C(NNc1nc2ccccc2s1)Nc1ccccc1 | 1.6 | 62.3* | 1.1 | -12.2 | i
COc1ccc(CCNC(=O)CSc2ccc(-c3cccs3)nn2)cc1OC | -0.7 | / | 0.5 | -17.0 | i
CCn1c(SCC(=O)NCC2CCCO2)nc2c(c1=O)SC(C)C2 (configuration not stated) | 0.2 | 92.0* | 0.7 | -17.1 | i
O=C1NCC(O)=C1C=NCCCO | 6.0 | -67.5 | 1.8 | -5.7 | /
Cc1cccc(NC(=O)C2CCN(S(=O)(=O)c3cccc4nsnc34)CC2)n1 | 0.9 | / | 0.5 | -8.2 | /
COCCn1c(SCC(=O)c2ccc(Cl)cc2)nnc1C(C)C | 0.0 | 70.9* | -2.4 | 1.7 | i
Cc1noc(C)c1S(=O)(=O)Nc1ccc(C(=O)NC2CCCCC2C)cc1 (configuration not stated) | 0.3 | 75.0* | 1.0 | -3.6 | i
O=C(/C=C\Nc1cccc(F)c1)c1cccs1 | 0.1 | 70.2* | -4.9 | -41.1 | i
COc1ccc(-c2nsc(SCC(=O)Nc3ccc4c(c3)OCO4)n2)cc1 | 1.1 | / | 2.3 | 31.9* | i
COc1ccc(C)cc1NC(=O)C(OC(=O)CNC(=O)c1cc(C)cc(C)c1)c1ccccc1 (configuration not stated) | 1.3 | 16.9 | 0.5 | 67.2* | i
O=C(COc1cccnc1[N+](=O)[O-])Nc1cc(S(=O)(=O)N2CCCCC2)ccc1Cl | 0.2 | / | 4.5 | / | i
Cc1nc(=O)c(-c2ccccc2)c(C)n1-c1ccc(S(N)(=O)=O)cc1 | -0.1 | 99.9* | -1.4 | -22.8 | i
SMILES | L929 necroptosis | E-sel TNF inh | TNF death inh | MDM2 E3 inh | HSV augment
Cc1ccc(-c2nnc(N3CCN(C(=O)CN4C(=O)c5ccccc5C4=O)CC3)c3ccccc23)cc1 | 0.5 | 100.0* | -1.7 | / | i
Cc1cc(NC(=O)CSc2nnc(Cc3ccccc3)n2C)no1 | 0.8 | 44.0* | 0.7 | -2.0 | i
C/C(=N\NC(=O)c1ccc(F)cc1)c1ccc(N2CCOCC2)cc1 | 8.9 | / | 1.8 | -8.3 | i
Cc1ccc(SCCC(=O)Nc2ccccc2C(=O)NC(C)C)cc1 | 0.7 | 66.7* | 1.5 | -10.0 | i
CCOc1ccc2nc(NC(=O)C(NS(=O)(=O)c3cccs3)C(C)C)sc2c1 (configuration not stated) | 1.2 | 10.6 | -2.0 | 5.3 | i
O=C1c2ccsc2SCCN1Cc1ccccc1 | 0.7 | / | 70.4* | -9.5 | i
CCOC(=O)C1=C(c2ccccc2)O/C(=C(\C(=O)OC)C(F)(F)F)S1 | 0.6 | 14.0 | -0.3 | -6.4 | i
CCN1C(=O)C(CC(=O)Nc2c(C)cccc2C)Nc2cc(S(=O)(=O)N(C)C)ccc21 (configuration not stated) | 0.1 | / | -0.8 | -23.0 | i
COc1ccc(N/C=C/C(=O)c2ccc(C)cc2)c([N+](=O)[O-])c1 | 0.4 | 65.3* | -2.5 | / | i
OC(c1ccc2c(c1)OCO2)c1nccc2ccccc12 (configuration not stated) | 0.1 | 71.5* | 0.4 | 6.6 | i
CCOC(=O)C1CCCN(c2ncnc3c2cnn3-c2ccc(Cl)cc2)C1 (configuration not stated) | -0.3 | 62.8* | 1.2 | -22.7 | i
CCCNC(=O)c1ccc2c(=O)n3c(-c4ccc(C)cc4)csc3nc2c1 | -0.4 | / | -0.5 | 8.6 | i
O=C(Nc1ccc(Cl)cc1)Nc1nnc(CSc2ccc(Cl)cc2)s1 | 1.2 | 64.0* | 1.9 | -9.1 | i
CN1CCN(C(=S)Nc2cc([N+](=O)[O-])ccc2Cl)CC1 | -0.4 | / | 1.6 | 30.9* | i
Cc1ccc(-n2c(C)cc(C=C(C#N)C#N)c2C)cc1 | 0.3 | 52.0* | -2.4 | -18.0 | i
O=C(/C=C/C=C/c1ccccc1)c1ccco1 | -1.4 | / | -17.7 | -5.0 | i
CSc1nsc(/C=C/Nc2ccc(F)cc2)c1C#N | 5.0 | -13.2 | -0.3 | 35.1* | /
CCN(Cc1ccccc1)C(=O)COC(=O)c1cc(Cl)nc(Cl)c1 | -0.5 | / | 0.9 | -1.8 | i
CCCC(=O)C1=C(O)C(C(=O)OC)C(C)(C)CC1=Nc1ccc(N)cc1 (configuration not stated) | -0.2 | 58.9* | -3.0 | -14.2 | i
CCOC(=O)c1cnn(-c2ccccc2)c1NC(=O)CN1CCCCC1 | -0.1 | / | 0.5 | -5.6 | i
O=C(CC(c1ccco1)S(=O)(=O)c1ccccc1)c1ccccc1 (configuration not stated) | 0.8 | / | 0.3 | -10.6 | i
O=C(Nc1ccccc1N1CCN(c2ccccc2)CC1)c1ccccc1 | 1.8 | / | -0.1 | -9.0 | i
Cc1[nH]n(-c2nc(-c3ccccc3F)cc(=O)[nH]2)c(=O)c1CCO | -0.2 | / | 0.5 | -12.3 | i
NC(=O)c1nsc(C(=O)N(CC(=O)NC2CCCC2)c2cnc3ccccc3c2)c1N | 0.3 | / | 2.2 | / | i
CC(C)(C)NC(=O)NC(=O)CSc1ncccn1 | 2.2 | / | 4.7 | -1.8 | i
Cc1ccc(-n2cnc(N)c2C(=O)c2cccc([N+](=O)[O-])c2)cc1 | 0.8 | / | 5.7 | -13.2 | i
CCOc1cc(/C=C2\SC(=O)N(c3ccc(O)cc3)C2=O)ccc1O | 0.6 | / | 3.2 | 3.7 | ?
COc1ccc(CS(=O)(=O)/C(Cl)=C(/Cl)C(=O)Nc2ccc(OC)nc2)cc1 | 0.8 | 94.9* | -1.6 | -9.1 | i
